The results in this text go back to article PMC7686272 (Angewandte Chemie (International ed. in English), 2020).

Like-named read-outs stand apart in the source and are kept apart here.

Assay [1] has as its system L858R/T790M/C797S EGFR Ba/F3 cells. Kind of assay: Ba/F3 cell proliferation assay, L858R/T790M/C797S EGFR. It counts as cell-based, murine.
Assay [2] deals with L858R/T790M/L718Q EGFR Ba/F3 cells. Kind of assay: Ba/F3 cell proliferation assay, L858R/T790M/L718Q EGFR. It counts as cell-based, murine.
Assay [3] addresses EGFR L858R/T790M (Homo sapiens, UniProt P00533, L858R/T790M). Kind of assay: HTRF kinase assay of purified EGFR L858R/T790M. It counts as biochemical. The note with it: for IC50: read-out: IC50 against EGFR L858R/T790M, HTRF assay, purified enzyme. On the technique in general: In TR-FRET formats the signal depends on donor and acceptor labels being close together.
The target in assay [4] is L858R/T790M EGFR (Homo sapiens, UniProt P00533, L858R/T790M). Kind of assay: Western blot of total EGFR protein in L858R/T790M Ba/F3 cells. It counts as cell-based, murine. The settings on record: L858R/T790M Ba/F3, 24 hours, 0.1 μM DDC-01-163; 10 μM pomalidomide, 1 μM JBJ-07-149 or increasing MLN4924.
Assay [5] has as its target wildtype EGFR (Homo sapiens, UniProt P00533). Kind of assay: Western blot of total EGFR protein in wildtype EGFR Ba/F3 cells. It counts as cell-based, murine. The note with it: increasing concentrations, 6, 24 and 48 hours. In outline: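 Wildtype EGFR Ba/F3 cells exposed to rising test-compound concentrations for 6, 24 and 48 h, then lysed and immunoblotted for total EGFR with tubulin as loading control. Band densitometry was normalised to tubulin and expressed as percent EGFR remaining relative to DMSO control. The same treatment was run in parallel on L858R/T790M Ba/F3 cells.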
(In general: A western blot detects proteins with antibodies after separation by electrophoresis.)

In assay [6] the target is CRBN (Homo sapiens, UniProt Q96SW2). Kind of assay: Cellular CRBN engagement assay. It counts as cell-based. The settings on record: restoration of BRD4BD2-GFP signal, Figure 2B.
CRBN, sequence (Q96SW2 whole entry, species assumed): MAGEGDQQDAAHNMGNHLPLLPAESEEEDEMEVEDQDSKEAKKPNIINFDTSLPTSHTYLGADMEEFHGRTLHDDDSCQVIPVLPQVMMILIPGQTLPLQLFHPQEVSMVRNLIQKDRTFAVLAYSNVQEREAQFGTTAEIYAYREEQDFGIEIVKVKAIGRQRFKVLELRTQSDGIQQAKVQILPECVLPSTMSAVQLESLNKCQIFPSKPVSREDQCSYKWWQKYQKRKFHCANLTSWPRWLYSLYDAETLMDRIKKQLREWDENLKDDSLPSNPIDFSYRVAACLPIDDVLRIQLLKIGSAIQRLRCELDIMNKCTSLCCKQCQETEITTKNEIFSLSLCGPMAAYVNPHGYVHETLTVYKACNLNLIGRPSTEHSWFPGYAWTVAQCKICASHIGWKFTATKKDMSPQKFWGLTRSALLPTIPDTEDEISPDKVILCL

Turning to `O=C(Nc1nccs1)C(c1ccccc1)N1Cc2ccc(-c3ccc(N4CCNCC4)nc3)cc2C1=O` (stereo not drawn) [JBJ-07-149], the “sensitivity of LT/C797S EGFR Ba/F3 cells in cell proliferation assay” value in assay [1] (L858R/T790M/C797S EGFR Ba/F3 cells) is reported as “resistant”. Further, the “sensitivity of LT/L718Q EGFR Ba/F3 cells in cell proliferation assay” value in assay [2] (L858R/T790M/L718Q EGFR Ba/F3 cells) is on record as “resistant”. Besides, the IC50 in assay [3] was 1.1 nM. Also, the “effect on EGFR degradation by DDC-01-163 (competition / rescue)” value (“effect … (competition / rescue)” below) in assay [4] is given as “prevented EGFR degradation”.

Consider `NS(=O)(=O)OC[C@@H]1C[C@@H](n2ccc3c(N[C@H]4CCc5ccccc54)ncnc32)C[C@@H]1O` [MLN4924], for which the “effect … (competition / rescue)” value in assay [4] is “rescue EGFR degradation”.

In the case of `Nc1cccc2c1C(=O)N(C1CCC(=O)NC1=O)C2=O` (stereo not drawn) [pomalidomide], the “effect … (competition / rescue)” value in assay [4] is recorded as “prevented EGFR degradation”.

`C=CC(=O)Nc1cc(Nc2nccc(-c3cn(C)c4ccccc34)n2)c(OC)cc1N(C)CCN(C)C` [osimertinib, reference compound]: the “sensitivity of LT/C797S EGFR Ba/F3 cells in cell proliferation assay” value in assay [1] was “resistant”. Also, the “sensitivity of LT/L718Q EGFR Ba/F3 cells in cell proliferation assay” value in assay [2] is recorded as “resistant”.

As to `O=C1CCC(N2C(=O)c3cccc(NCCOCCOCCOCCN4CCN(c5ccc(-c6ccc7c(c6)C(=O)N(C(C(=O)Nc6nccs6)c6cc(F)ccc6O)C7)cc5)CC4)c3C2=O)C(=O)N1` (stereo not drawn) [JBJ-07-038], the “effect on EGFR protein levels in wildtype Ba/F3 cells” value in assay [5] was “did not affect protein levels”. Besides, the IC50 in assay [3] stood at 19 nM.

In the case of `O=C1CCC(N2C(=O)c3cccc(NCCOCCOCCOCCN4CCN(c5ccc(-c6ccc7c(c6)C(=O)N(C(C(=O)Nc6nccs6)c6cc(F)ccc6F)C7)cc5)CC4)c3C2=O)C(=O)N1` (stereo not drawn) [JBJ-07-200], the “cellular CRBN engagement” value in assay [6] is “more potent CRBN engagement than JBJ-07-038”. For the same molecule, in assay [5], the “effect on EGFR protein levels in wildtype Ba/F3 cells” value is “did not affect protein levels”. In assay [3] (ratio of IC50 values), the “reduction of biochemical activity compared to DDC-01-163” value was determined as 9 fold and the “reduction of biochemical activity compared to JBJ-07-038” value worked out at 21 fold. Also, the IC50 in assay [3] was 390 nM.
